Data set [1] deals with L1210. As to the kind of experiment: Dose required for 50% inhibition of cell growth (L1210 Leukemia) calculated at 48 hours by using probit analysis. It is filed as functional, Mus musculus. The conditions noted are these: for IC50: Mus musculus, L1210, 48 h, read-out: ID50 (the source's name). In outline:
(§1)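 L1210 cells in RPMI1640 with 10% fetal calf serum, seeded at (3–4) × 10⁴ cells/mL. Drug added to final 10⁻³ to 10⁻⁶ M, duplicates, with untreated and Me₂SO controls. Incubated at 37 °C in 5% CO₂, counted by Coulter counter.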

In data set [2] the test system is Rous sarcoma virus. As to the kind of experiment: Inhibition of cell transformation by Rous Sarcoma virus. In kind it is functional. The conditions noted are these: read-out: ID50 (the source's name). The method in brief: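 Chick embryo fibroblasts at 5 × 10⁵ cells/60-mm dish, given about 200 focus-forming units of Rous sarcoma virus with drug (final 10⁻³ to 10⁻⁶ M, up to 1% Me₂SO in stock) for 8-16 h at 37 °C. Agar overlay with drug for 4 days, then second overlay. Foci counted on days 7-10; % inhibition = (1 − T/C)×100, probit analysis.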

Data set [3] has as its system L1210. The data set can be described thus: Concentration required for 50% inhibition of cell growth (L1210 Leukemia). In kind it is functional, cell-based. To be noted: Mus musculus, read-out: pI50 (converted). In outline:
as §1

Data set [4] has as its system Rous sarcoma virus. As to the kind of experiment: Compound tested for its effect on Rous sarcoma viral replication and virus yield was determined at 1e-6 M. It is filed as functional. The method in brief: (§2)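 Chick embryo cells at 5 × 10⁵ cells/60-mm dish, medium replaced with fresh Hams F10 medium plus drug solution and Rous sarcoma virus; control of medium plus virus only. On days 3 and 6, medium plus drug renewed; medium harvested two days later. Virus titer in harvests measured by drug-free focus assay on chick embryo fibroblasts and compared with control.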

In data set [5] the test system is Rous sarcoma virus. The data set can be described thus: Compound was tested for percent inhibition against Rous sarcoma viral replication at 1e-6 M. It is filed as functional. In outline:
as §2

Data set [6] is described as follows: Compound was evaluated for lethal dose in mice. It is filed as toxicity, organism-based. The conditions noted are these: mouse, in vivo. The method in brief: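 Swiss-Webster male mice, six per dose; compound suspended in 2.5% acacia in normal saline and injected intraperitoneally by body weight; vehicle-injected controls. LD50 calculated by probit analysis.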

Data set [7] relates to Rous sarcoma virus. The data set can be described thus: Compound tested for its effect on Rous sarcoma viral replication and virus yield was determined at 2e-5 M. In kind it is functional. In outline: as §2
Data set [8] deals with Rous sarcoma virus. The data set can be described thus: Compound was tested for percent inhibition against Rous sarcoma viral replication at 2e-5 M. It is filed as functional. The method in brief:
as §2

For a further data set, the system named is Mus musculus. The data set can be described thus: Compound evaluated for % T/C of median survival time at 100 mg/kg against P388 leukemia in mice.
In data set [9] the test system is Rous sarcoma virus. The data set can be described thus: Compound tested for its effect on Rous sarcoma viral replication and virus yield was determined at 3e-6M. In kind it is functional. The method in brief:
as §2

The test system of data set [10] is Rous sarcoma virus. The data set can be described thus: Compound was tested for percent inhibition against Rous sarcoma viral replication at 3e-6M. It is filed as functional. In outline: as §2
For data set [11], the system named is Rous sarcoma virus. As to the kind of experiment: Compound tested for its effect on Rous sarcoma viral replication and virus yield was determined at 7e-6M. It is filed as functional. In outline:
as §2

Data set [12] has as its system Rous sarcoma virus. The data set can be described thus: Compound was tested for percent inhibition against Rous sarcoma viral replication at 7e-6M. In kind it is functional. The method in brief: as §2
Data set [13] relates to Rous sarcoma virus. As to the kind of experiment: Compound was tested for percent inhibition against Rous sarcoma viral replication at 5e-6M. It is filed as functional. In outline: as §2
In data set [14] the test system is Rous sarcoma virus. As to the kind of experiment: Compound tested for its effect on Rous sarcoma viral replication and virus yield was determined at 5e-6M. In kind it is functional. The method in brief:
as §2

In general, Inhibition refers to the change of the read-out against control, counted positive when it falls. High values mean strong suppression, low ones little suppression. As usually defined, the LD50 is the dose expected to kill half of the subjects tested. Low readings indicate a more toxic substance, high ones a less toxic substance. A word on the T/C: it is the ratio of treated to control.

The structures appear in SMILES notation.

As for `N/C(=N\O)N/N=C/c1ccc(OCc2ccccc2)cc1`, the IC50 is 25.3 µM in the data set with L1210 [1], 8.1 µM in the data set with Rous sarcoma virus [2] and 25.1 µM in the data set on L1210 [3].

In the case of `N/C(=N\O)N/N=C/c1cccnc1`, the figures for the IC50 with L1210 [1], in the data set on Rous sarcoma virus [2] and in the data set with L1210 [3] were 23.1 µM, 81 µM and 22.9 µM, respectively.

Take `COc1ccc(OC)c(/C=N/N=C(\N)NO)c1.Cc1ccc(S(=O)(=O)O)cc1`: in the data set on Rous sarcoma virus [4], the Virus yield stood at 31000 ffu ml-1. The IC50 was 7.1 µM with L1210 [1], 2.7 µM in the data set with Rous sarcoma virus [2] and 7.08 µM in the data set with L1210 [3]. The same compound yielded an Inhibition in the data set on Rous sarcoma virus [5] of 80%.

`Cc1ccc(S(=O)(=O)O)cc1.N#Cc1ccc(/C=N/N/C(N)=N/O)cc1`: the figures for the IC50 in the data set on L1210 [1], with Rous sarcoma virus [2] and in the data set with L1210 [3] were 9.4 µM, 97.2 µM and 9.33 µM, respectively. The same compound gave an LD50 in [6] of 156 mg/kg.

Consider `Cc1ccc(S(=O)(=O)O)cc1.N/C(=N\O)N/N=C/c1ccc2ccccc2n1`, for which the IC50 with L1210 [1] was 6.8 µM; in the data set with Rous sarcoma virus [2] it was 43.8 µM; in the data set with L1210 [3], 6.76 µM. This compound also yielded a Virus yield in the data set with Rous sarcoma virus [7] of 25000 ffu ml-1. The Inhibition in the data set on Rous sarcoma virus [8] is reported as 84%.

Turning to `Cc1ccc(S(=O)(=O)O)cc1.N/C(=N\O)N/N=C/c1cc(Br)cc(Br)c1O`, the IC50 in the data set on L1210 [1] is 16.5 µM; in the data set with Rous sarcoma virus [2], 6.5 µM; in the data set with L1210 [3] it was 16.6 µM. Further, in the data set on Mus musculus, the T/C was 140%.

For the compound `Cc1ccc(S(=O)(=O)O)cc1.N/C(=N\O)N/N=C/c1nccc2ccccc12`, in the data set with L1210 [1], the ID50 was 3.3 µM. In addition, in the data set with Rous sarcoma virus [9], the Virus yield is listed as 34000 ffu ml-1. The Inhibition in the data set on Rous sarcoma virus [10] was found to be 79%. Besides, the IC50 is 15.8 µM in the data set with Rous sarcoma virus [2] and 3.31 µM in the data set on L1210 [3].

As for `Cc1ccc(S(=O)(=O)O)cc1.N/C(=N\O)N/N=C/C1CC2C=CC1C2` (stereo not drawn), the IC50 with L1210 [1] was 10.6 µM; in the data set with L1210 [3], 10.7 µM. In the data set with Rous sarcoma virus [11], this compound displayed a Virus yield of 9300 ffu ml-1. The compound also gave an Inhibition in the data set with Rous sarcoma virus [12] of 94%.

`N/C(=N\O)N/N=C/c1ccc(C(F)(F)F)cc1`: the IC50 in the data set on L1210 [1] was 9.2 µM; with Rous sarcoma virus [2], 11.8 µM; in the data set with L1210 [3], 9.12 µM.

As for `N/C(=N\O)N/N=C/c1ccc(Cl)c([N+](=O)[O-])c1`, the figures for the IC50 in the data set on L1210 [1], in the data set with Rous sarcoma virus [2] and in the data set with L1210 [3] were 12.7 µM, 9.6 µM and 12.6 µM, respectively.

As for `CS(=O)(=O)Oc1cccc(/C=N/N=C(\N)NO)c1`, the IC50 with L1210 [1] was 14.8 µM; in the data set on Rous sarcoma virus [2] it was 35.2 µM; in the data set on L1210 [3], 14.8 µM.

In the case of `Cc1ccc(S(=O)(=O)O)cc1.Cn1cccc1/C=N/N=C(\N)NO`, the IC50 with L1210 [1] is 2.7 µM; in the data set with Rous sarcoma virus [2] it was 4.5 µM; in the data set on L1210 [3], 2.69 µM. Besides, the Inhibition with Rous sarcoma virus [13] is recorded as 44%. This compound showed an LD50 in [6] of 322 mg/kg. The compound further gave a Virus yield in the data set with Rous sarcoma virus [14] of 90000 ffu ml-1.

For `N/C(=N\O)N/N=C/c1cccc([N+](=O)[O-])c1`, the IC50 in the data set on L1210 [1] was 7.6 µM; with Rous sarcoma virus [2], 35.7 µM; in the data set with L1210 [3] it was 7.59 µM.

As for `NC(=O)NO` [HYDROXYUREA], the IC50 in the data set with L1210 [1] was 21.6 µM; in the data set on L1210 [3], 21.4 µM.

(Values after ChEMBL document CHEMBL1122918, “Optimization of the Schiff bases of N-hydroxy-N'-aminoguanidine as anticancer and antiviral agents” (J Med Chem, 1985).)
